Where “and” joins values, the source holds several entries; their conditions need not be identical. Equal entries are not always repeated.
Tested on: HEK-293T
Assay: Multiplex assay against HEK293T;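 for Population Tubulin-Different-Phenotype (%): share of the cells with healthy nuclei that show this phenotype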
Type: toxicity, cell-based
Conditions: human
Method in brief: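 Four dyes were applied at seeding to live cells: Hoechst33342, BioTracker Green Microtubule Cytoskeleton Dye, MitoTracker Red and Annexin V Alexa Fluor 680. Imaging after compound addition used a CQ1 microscope at 37°C and 5% CO2. CellPathfinder machine-learning gating then sorted cells into Hoechst high-intensity objects or normal cells, normal cells into healthy, pyknosed or fragmented nuclei, and pyknosed cells into mitotic or apoptotic, with tubulin, mitochondrial-mass and membrane-permeability phenotypes given as per cents of healthy-nucleus cells.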

[1] = 12 h, 1 µM, compound concentration 1 uM, replicate 1
[2] = 12 h, 1 µM, compound concentration 1 uM, replicate 2
[3] = 12 h, 10 µM, compound concentration 10 uM, replicate 1
[4] = 12 h, 10 µM, compound concentration 10 uM, replicate 2
[5] = 24 h, 1 µM, compound concentration 1 uM, replicate 1
[6] = 24 h, 1 µM, compound concentration 1 uM, replicate 2
[7] = 24 h, 10 µM, compound concentration 10 uM, replicate 1
[8] = 24 h, 10 µM, compound concentration 10 uM, replicate 2
[9] = 48 h, 1 µM, compound concentration 1 uM, replicate 1
[10] = 48 h, 1 µM, compound concentration 1 uM, replicate 2
[11] = 48 h, 10 µM, compound concentration 10 uM, replicate 1
[12] = 48 h, 10 µM, compound concentration 10 uM, replicate 2

Compound: CS(=O)(=O)N1CCCC(NC(=O)[C@H](CCC2CCCCC2)NC(=O)c2ccc(CNC(=O)c3cnc4ccccn34)cc2)C1 (stereo partly specified) [SR-302]
- Population Apoptotic (%) [1]: 40% [middle of 4 runs]
- Population Fragmented Nuclei (%) [1]: 13% [middle of 4 runs]
- Population Hoechst High Intensity Objects (%) [1]: 14% [middle of 4 runs]
- Population Membrane Permeable-Phenotype (%) [1]: 3% and 2%
- Population Mitotic Cells (%) [1]: 65% [middle of 4 runs]
- Population Normal (%) [1]: 86% and 85% and 81%
- Total Cell Count [1]: 519 [middle of 4 runs]
- Population Apoptotic (%) [2]: 17% [middle of 4 runs]
- Population Fragmented Nuclei (%) [2]: 8% and 5%
- Population Healthy Nuclei (%) [2]: 48% [middle of 4 runs]
- Population Hoechst High Intensity Objects (%) [2]: 6% and 3% and 2%
- Population Mitotic Cells (%) [2]: 88% [middle of 4 runs]
- Population Normal (%) [2]: 93% and 96% and 97%
- Population Apoptotic (%) [3]: 65% [middle of 4 runs]
- Population Fragmented Nuclei (%) [3]: 13% and 12% and 16%
- Population Hoechst High Intensity Objects (%) [3]: 16% [middle of 4 runs]
- Population Membrane Permeable-Phenotype (%) [3]: 7% and 4% and 3%
- Population Mitotic Cells (%) [3]: 35% [middle of 4 runs]
- Population Normal (%) [3]: 85% and 83% and 77% and 86%
- Total Cell Count [3]: 331 [middle of 4 runs]
- Population Healthy Nuclei (%) [4]: 30% and 36% and 87%
- Population Membrane Permeable-Phenotype (%) [4]: 12% and 8%
- Population Mitotic Cells (%) [4]: 52% [middle of 4 runs]
- Population Normal (%) [4]: 95% and 90% and 94% and 97%
- Population Tubulin-Different-Phenotype (%) [4]: 93% [middle of 4 runs]
- Population Apoptotic (%) [5]: 52% [middle of 4 runs]
- Population Fragmented Nuclei (%) [5]: 13% [middle of 4 runs]
- Population Hoechst High Intensity Objects (%) [5]: 15% and 14% and 24%
- Population Membrane Permeable-Phenotype (%) [5]: 4% and 3% and 2%
- Population Mitotic Cells (%) [5]: 64% [middle of 4 runs]
- Population Normal (%) [5]: 84% and 85% and 75%
- Population Healthy Nuclei (%) [6]: 65% [middle of 4 runs]
- Population Membrane Permeable-Phenotype (%) [6]: 11% and 7% and 5%
- Population Mitotic Cells (%) [6]: 76% and 75% and 93%
- Population Normal (%) [6]: 95% and 97% and 96% and 98%
- Population Apoptotic (%) [7]: 63% and 66% and 26%
- Population Fragmented Nuclei (%) [7]: 18% [middle of 4 runs]
- Population Hoechst High Intensity Objects (%) [7]: 17% [middle of 4 runs]
- Population Mitotic Cells (%) [7]: 36% and 33% and 73%
- Population Normal (%) [7]: 82% and 84% and 81% and 89%
- Total Cell Count [7]: 335 [middle of 4 runs]
- Population Fragmented Nuclei (%) [8]: 3% and 6%
- Population Healthy Nuclei (%) [8]: 44% and 77% and 50%
- Population Membrane Permeable-Phenotype (%) [8]: 13% and 6% and 5%
- Population Mitotic Cells (%) [8]: 94% and 46% and 37%
- Population Normal (%) [8]: 98% and 97% and 91% and 95%
- Population Tubulin-Different-Phenotype (%) [8]: 56% and 88% and 94%
- Population Apoptotic (%) [9]: 46% and 31% and 58%
- Population Fragmented Nuclei (%) [9]: 25% and 16% and 23%
- Population Healthy Nuclei (%) [9]: 24% and 43% and 23%
- Population Hoechst High Intensity Objects (%) [9]: 11% and 24%
- Population Membrane Permeable-Phenotype (%) [9]: 1% and 0%
- Population Mitochondria Different-Phenotype (%) [9]: 42% and 44% and 58%
- Population Mitotic Cells (%) [9]: 53% and 68% and 41%
- Population Normal (%) [9]: 88% and 76%
- Population Pyknosed Nuclei (%) [9]: 49% and 40% and 53%
- Population Tubulin-Different-Phenotype (%) [9]: 18% and 29% and 41%
- Total Cell Count [9]: 293 and 638 and 325
- Population Apoptotic (%) [10]: 30% and 16% and 25%
- Population Fragmented Nuclei (%) [10]: 5% and 6% and 7%
- Population Healthy Nuclei (%) [10]: 81% and 84% and 82%
- Population Hoechst High Intensity Objects (%) [10]: 5% and 4%
- Population Membrane Permeable-Phenotype (%) [10]: 3%
- Population Mitochondria Different-Phenotype (%) [10]: 9% and 8% and 10%
- Population Mitotic Cells (%) [10]: 69% and 83% and 74%
- Population Normal (%) [10]: 94% and 95%
- Population Pyknosed Nuclei (%) [10]: 12% and 9% and 10%
- Population Tubulin-Different-Phenotype (%) [10]: 16% and 27%
- Total Cell Count [10]: 344 and 689 and 583
- Population Apoptotic (%) [11]: 64% and 65% and 62%
- Population Fragmented Nuclei (%) [11]: 23% and 21% and 33%
- Population Healthy Nuclei (%) [11]: 18% and 20% and 19%
- Population Hoechst High Intensity Objects (%) [11]: 22% and 18%
- Population Membrane Permeable-Phenotype (%) [11]: 3% and 0%
- Population Mitochondria Different-Phenotype (%) [11]: 90% and 100% and 97%
- Population Mitotic Cells (%) [11]: 35% and 34% and 37%
- Population Normal (%) [11]: 77% and 81%
- Population Pyknosed Nuclei (%) [11]: 58% and 57% and 47%
- Population Tubulin-Different-Phenotype (%) [11]: 96% and 95%
- Total Cell Count [11]: 360 and 347 and 256
- Population Apoptotic (%) [12]: 61% and 73% and 52%
- Population Fragmented Nuclei (%) [12]: 4% and 5% and 8%
- Population Healthy Nuclei (%) [12]: 69% and 75% and 71%
- Population Membrane Permeable-Phenotype (%) [12]: 1%
- Population Mitochondria Different-Phenotype (%) [12]: 89% and 83%
- Population Mitotic Cells (%) [12]: 38% and 26% and 47%
- Population Normal (%) [12]: 97% and 95% and 92%
- Population Pyknosed Nuclei (%) [12]: 26% and 19%
- Total Cell Count [12]: 310 and 372 and 210

Compound: CC[C@H](Nc1ncnc2[nH]cnc12)c1nc2cccc(F)c2c(=O)n1-c1ccccc1 [IDELALISIB]
- Population Apoptotic (%) [1]: 22%
- Population Fragmented Nuclei (%) [1]: 18%
- Population Healthy Nuclei (%) [1]: 46%
- Population Hoechst High Intensity Objects (%) [1]: 14%
- Population Membrane Permeable-Phenotype (%) [1]: 12%
- Population Mitochondria Different-Phenotype (%) [1]: 15%
- Population Mitotic Cells (%) [1]: 77%
- Population Normal (%) [1]: 85%
- Population Pyknosed Nuclei (%) [1]: 34%
- Population Tubulin-Different-Phenotype (%) [1]: 29%
- Total Cell Count [1]: 588
- Population Apoptotic (%) [2]: 10%
- Population Fragmented Nuclei (%) [2]: 5%
- Population Healthy Nuclei (%) [2]: 85%
- Population Hoechst High Intensity Objects (%) [2]: 3%
- Population Membrane Permeable-Phenotype (%) [2]: 11%
- Population Mitochondria Different-Phenotype (%) [2]: 18%
- Population Mitotic Cells (%) [2]: 89%
- Population Normal (%) [2]: 96%
- Population Pyknosed Nuclei (%) [2]: 9%
- Population Tubulin-Different-Phenotype (%) [2]: 64%
- Total Cell Count [2]: 1315
- Population Apoptotic (%) [3]: 18%
- Population Fragmented Nuclei (%) [3]: 15%
- Population Healthy Nuclei (%) [3]: 60%
- Population Hoechst High Intensity Objects (%) [3]: 9%
- Population Membrane Permeable-Phenotype (%) [3]: 4%
- Population Mitochondria Different-Phenotype (%) [3]: 3%
- Population Mitotic Cells (%) [3]: 81%
- Population Normal (%) [3]: 91%
- Population Pyknosed Nuclei (%) [3]: 23%
- Population Tubulin-Different-Phenotype (%) [3]: 2%
- Total Cell Count [3]: 500
- Population Apoptotic (%) [4]: 8%
- Population Fragmented Nuclei (%) [4]: 8%
- Population Healthy Nuclei (%) [4]: 86%
- Population Hoechst High Intensity Objects (%) [4]: 2%
- Population Membrane Permeable-Phenotype (%) [4]: 1%
- Population Mitochondria Different-Phenotype (%) [4]: 10%
- Population Mitotic Cells (%) [4]: 91%
- Population Normal (%) [4]: 97%
- Population Pyknosed Nuclei (%) [4]: 5%
- Population Tubulin-Different-Phenotype (%) [4]: 7%
- Total Cell Count [4]: 1603
- Population Apoptotic (%) [5]: 17%
- Population Fragmented Nuclei (%) [5]: 14%
- Population Healthy Nuclei (%) [5]: 67%
- Population Hoechst High Intensity Objects (%) [5]: 10%
- Population Membrane Permeable-Phenotype (%) [5]: 16%
- Population Mitochondria Different-Phenotype (%) [5]: 12%
- Population Mitotic Cells (%) [5]: 82%
- Population Normal (%) [5]: 89%
- Population Pyknosed Nuclei (%) [5]: 18%
- Population Tubulin-Different-Phenotype (%) [5]: 48%
- Total Cell Count [5]: 613
- Population Apoptotic (%) [6]: 8%
- Population Fragmented Nuclei (%) [6]: 17%
- Population Healthy Nuclei (%) [6]: 77%
- Population Hoechst High Intensity Objects (%) [6]: 3%
- Population Membrane Permeable-Phenotype (%) [6]: 28%
- Population Mitochondria Different-Phenotype (%) [6]: 4%
- Population Mitotic Cells (%) [6]: 91%
- Population Normal (%) [6]: 96%
- Population Pyknosed Nuclei (%) [6]: 4%
- Population Tubulin-Different-Phenotype (%) [6]: 68%
- Total Cell Count [6]: 2065
- Population Apoptotic (%) [7]: 18%
- Population Fragmented Nuclei (%) [7]: 11%
- Population Healthy Nuclei (%) [7]: 77%
- Population Hoechst High Intensity Objects (%) [7]: 5%
- Population Membrane Permeable-Phenotype (%) [7]: 8%
- Population Mitochondria Different-Phenotype (%) [7]: 4%
- Population Mitotic Cells (%) [7]: 81%
- Population Normal (%) [7]: 94%
- Population Pyknosed Nuclei (%) [7]: 10%
- Population Tubulin-Different-Phenotype (%) [7]: 7%
- Total Cell Count [7]: 587
- Population Apoptotic (%) [8]: 3%
- Population Fragmented Nuclei (%) [8]: 29%
- Population Healthy Nuclei (%) [8]: 68%
- Population Hoechst High Intensity Objects (%) [8]: 3%
- Population Membrane Permeable-Phenotype (%) [8]: 5%
- Population Mitochondria Different-Phenotype (%) [8]: 1%
- Population Mitotic Cells (%) [8]: 96%
- Population Normal (%) [8]: 96%
- Population Pyknosed Nuclei (%) [8]: 2%
- Total Cell Count [8]: 2772
